According to ChEMBL document CHEMBL1153602, “Photochemical electrocyclisation of 3-vinylindoles to pyrido[2,3-a]-, pyrido[4,3-a]- and thieno[2,3-a]-carbazoles: design, synthesis, DNA binding and antitumor cell cytotoxicity” (2009):
Active and inactive are the calls of the source. The calls are words filed in the database; no cut-off is given here.

Key:
[1] = target: T1, DNA topoisomerase 1 (Homo sapiens) (UniProt P11387); assay: Inhibition of human topoisomerase 1-mediated DNA relaxation assessed as lack of nicking form by agarose gel electrophoresis
T1 sequence (whole entry): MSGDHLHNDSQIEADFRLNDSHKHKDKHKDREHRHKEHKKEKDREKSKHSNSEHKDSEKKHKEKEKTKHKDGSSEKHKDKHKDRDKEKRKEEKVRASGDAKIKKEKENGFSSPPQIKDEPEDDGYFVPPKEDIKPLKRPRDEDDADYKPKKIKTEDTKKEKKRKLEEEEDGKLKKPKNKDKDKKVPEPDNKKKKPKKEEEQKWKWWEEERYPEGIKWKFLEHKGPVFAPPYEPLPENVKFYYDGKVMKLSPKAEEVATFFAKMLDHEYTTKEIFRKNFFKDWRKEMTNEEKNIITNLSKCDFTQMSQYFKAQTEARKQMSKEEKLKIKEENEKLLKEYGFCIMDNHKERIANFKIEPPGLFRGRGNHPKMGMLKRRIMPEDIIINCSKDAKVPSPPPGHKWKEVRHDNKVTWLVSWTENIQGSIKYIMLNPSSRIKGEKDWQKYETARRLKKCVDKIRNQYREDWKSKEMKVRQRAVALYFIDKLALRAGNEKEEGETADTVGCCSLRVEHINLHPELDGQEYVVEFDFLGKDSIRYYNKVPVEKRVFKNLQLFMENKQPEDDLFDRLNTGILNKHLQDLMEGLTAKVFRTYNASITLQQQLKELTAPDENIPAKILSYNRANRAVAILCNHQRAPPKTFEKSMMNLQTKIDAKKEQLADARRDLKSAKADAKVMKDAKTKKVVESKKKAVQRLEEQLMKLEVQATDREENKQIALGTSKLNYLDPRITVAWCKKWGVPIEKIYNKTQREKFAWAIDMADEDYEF
Outline: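 Supercoiled pUC19 (130 ng) was pre-incubated with compound at graded concentrations, or 20 or 50 µM in the cleavage assay. Human topoisomerase I (4 units) was then added for 45 min at 37 °C in 50 mM Tris pH 7.8, 50 mM KCl, 10 mM MgCl2, 1 mM DTT, 1 mM EDTA, 1 mM ATP. Camptothecin (20 µM) served as control. Samples ran on 1% agarose for 2 h at 120 V in TBE, with ethidium bromide either post-stained (relaxation) or included in the gel (cleavage).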

Calf thymus DNA [2] = assay: Binding affinity to calf thymus DNA assessed as change in melting temperature at a compound to DNA molar ratio of 0.1 by UV-vis spectroscopy; type: nucleic-acid assay; conditions: Bos taurus
Outline: (§1)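 UV absorbance of DNA at 260 nm recorded every minute from 20 to 100 °C, ramping 1 °C/min in a thermostated quartz cell. Tm is taken as the midpoint of the hyperchromic transition. ΔTm = Tm(DNA+drug) − Tm(DNA alone). Calf-thymus DNA or poly(dAdT)2 was used at DNA/drug ratios from 0.1 to 1.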

Calf thymus DNA [3] = assay: Binding affinity to calf thymus DNA assessed as change in melting temperature at a compound to DNA molar ratio of 0.25 by UV-vis spectroscopy; type: nucleic-acid assay; conditions: Bos taurus; outline: as §1
Calf thymus DNA [4] = assay: Binding affinity to calf thymus DNA assessed as change in melting temperature at a compound to DNA molar ratio of 0.5 by UV-vis spectroscopy; type: nucleic-acid assay; conditions: Bos taurus; outline: as §1
Calf thymus DNA [5] = assay: Binding affinity to calf thymus DNA assessed as change in melting temperature at a compound to DNA molar ratio of 1 by UV-vis spectroscopy; type: nucleic-acid assay; conditions: Bos taurus; outline: as §1
Nucleic Acid [6] = assay: Binding affinity to poly(dA).poly(dT) duplex DNA assessed as change in thermal melting temperature at compound to DNA ratio of 0.1 by UV-vis spectroscopy; type: nucleic-acid assay
Nucleic Acid [7] = assay: Binding affinity to poly(dA).poly(dT) duplex DNA assessed as change in thermal melting temperature at compound to DNA ratio of 0.25 by UV-vis spectroscopy; type: nucleic-acid assay
Nucleic Acid [8] = assay: Binding affinity to poly(dA).poly(dT) duplex DNA assessed as change in thermal melting temperature at compound to DNA ratio of 0.5 by UV-vis spectroscopy; type: nucleic-acid assay
Nucleic Acid [9] = assay: Binding affinity to poly(dA).poly(dT) duplex DNA assessed as change in thermal melting temperature at compound to DNA ratio of 1 by UV-vis spectroscopy; type: nucleic-acid assay
Nucleic Acid [10] = assay: Binding affinity to pBS 117bp DNA by DnaseI footprinting assay; type: nucleic-acid assay
Outline: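 Ligand and fragment were pre-incubated 15 min at 37 °C, then digested with DNase I at 0.001 unit/ml in 20 mM NaCl, 2 mM MgCl2, 2 mM MnCl2, pH 7.3. Products were resolved on a denaturing 8% polyacrylamide/8 M urea gel, with a G-track marker.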

HT-29 [11] = assay: Cell cycle arrest in human HT-29 cells assessed as accumulation at S phase at 10 uM after 24 hrs using PI staining by flow cytometry; type: functional
Outline: (§2)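 HT-29 cells, 3×10^5 per sample in exponential growth, were exposed to graded drug concentrations for 24 h. Cells were then trypsinised, fixed in 70% ethanol and stained 30 min in the dark with propidium iodide (50 µg/ml) plus RNase (100 µg/ml). DNA content was measured by flow cytometry, quantifying cell-cycle phases and the sub-G1 fraction.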

HT-29 [12] = assay: Cell cycle arrest in human HT-29 cells assessed as accumulation at G2/M phase at 25 uM after 24 hrs using PI staining by flow cytometry; type: functional, cell-based; outline: as §2
UO-31 = assay: Growth inhibition of human UO31 cells after 48 hrs by sulforhodamine B protein assay; type: functional; conditions: UO-31, 48 h
Outline: (§3)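 NCI 60-cell-line screen. Dose–response used at least five concentrations in 10-fold dilutions with 48 h continuous drug exposure. Growth was estimated by sulforhodamine B protein staining. GI50 is the molar concentration giving 50% growth inhibition versus control.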

HT-29 [13] = assay: Growth inhibition of human HT-29 cells after 48 hrs by sulforhodamine B protein assay; type: functional; conditions: HT-29, 48 h; outline: as §3
SK-MEL-5 = assay: Growth inhibition of human SK-MEL-5 cells after 48 hrs by sulforhodamine B protein assay; type: functional; conditions: SK-MEL-5, 48 h; outline: as §3
SW-620 = assay: Growth inhibition of human SW620 cells after 48 hrs by sulforhodamine B protein assay; type: functional; conditions: SW-620, 48 h; outline: as §3
HT-29 [14] = assay: Growth inhibition of human HT-29 cells by MTS assay; type: functional
Outline: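 HT-29 cells, 3×10^3 per well, were seeded 24 h before treatment with compound at 1 nM–100 µM, run as 3 series of duplicate or triplicate points. After 72 h at 37 °C, MTS tetrazolium was added for 2 h and absorbance read at 492 nm. GC50 is the concentration halving cell number versus untreated control wells.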

[15] = target: DNA topoisomerase 2-alpha (Homo sapiens) (UniProt P11388); assay: Inhibition of human topoisomerase 2-mediated DNA relaxation assessed as double stranded break form by agarose gel electrophoresis
Outline: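 Supercoiled pUC19 (130 ng) with compound at 20 or 50 µM, or etoposide as control, was incubated with human topoisomerase II (4 units) for 45 min at 37 °C in cleavage buffer. The reaction was stopped with 0.25% SDS plus proteinase K for 30 min at 50 °C. DNA forms were separated on 1% agarose containing ethidium bromide in TBE.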

HT-29 [16] = assay: Cell cycle arrest in human HT-29 cells at 25 uM after 24 hrs using PI staining by flow cytometry
HT-29 [17] = assay: Cell cycle arrest in human HT-29 cells assessed as accumulation at G2/M phase after 24 hrs using PI staining by flow cytometry; type: functional, cell-based; outline: as §2
Calf thymus DNA [18] = assay: Binding affinity to calf thymus DNA assessed as quenching constant by fluorescence spectroscopy; type: nucleic-acid assay; conditions: Bos taurus
Outline: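 Drug at a fixed 20 µM in 1 ml BPE buffer in a 10 mm quartz cuvette, titrated with CT-DNA at 10–200 µM base pairs. Excitation was set at each compound's own wavelength (276–319 nm). Constants came from Stern–Volmer plots of F0/F against CT-DNA concentration, with the slope taken as Ksv.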

Calf thymus DNA [19] = assay: Binding affinity to calf thymus DNA assessed as negative dichroic signal at phosphate/drug ratio by circular dichroism spectra; type: nucleic-acid assay; conditions: Bos taurus
Outline: (§4)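 Circular dichroism of drug at […] in 1 ml of 1 mM sodium cacodylate, pH 7.0, with or without CT-DNA at 10–200 µM. Phosphate/compound ratio ran from 0.4 to 8. The induced CD signal in the ligand absorption region was recorded.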

Calf thymus DNA [20] = assay: Binding affinity to calf thymus DNA assessed as positive dichroic signal at phosphate/drug ratio by circular dichroism spectra; type: nucleic-acid assay; conditions: Bos taurus; outline: as §4

Sequence of DNA topoisomerase 2-alpha (Homo sapiens) (P11388 whole entry): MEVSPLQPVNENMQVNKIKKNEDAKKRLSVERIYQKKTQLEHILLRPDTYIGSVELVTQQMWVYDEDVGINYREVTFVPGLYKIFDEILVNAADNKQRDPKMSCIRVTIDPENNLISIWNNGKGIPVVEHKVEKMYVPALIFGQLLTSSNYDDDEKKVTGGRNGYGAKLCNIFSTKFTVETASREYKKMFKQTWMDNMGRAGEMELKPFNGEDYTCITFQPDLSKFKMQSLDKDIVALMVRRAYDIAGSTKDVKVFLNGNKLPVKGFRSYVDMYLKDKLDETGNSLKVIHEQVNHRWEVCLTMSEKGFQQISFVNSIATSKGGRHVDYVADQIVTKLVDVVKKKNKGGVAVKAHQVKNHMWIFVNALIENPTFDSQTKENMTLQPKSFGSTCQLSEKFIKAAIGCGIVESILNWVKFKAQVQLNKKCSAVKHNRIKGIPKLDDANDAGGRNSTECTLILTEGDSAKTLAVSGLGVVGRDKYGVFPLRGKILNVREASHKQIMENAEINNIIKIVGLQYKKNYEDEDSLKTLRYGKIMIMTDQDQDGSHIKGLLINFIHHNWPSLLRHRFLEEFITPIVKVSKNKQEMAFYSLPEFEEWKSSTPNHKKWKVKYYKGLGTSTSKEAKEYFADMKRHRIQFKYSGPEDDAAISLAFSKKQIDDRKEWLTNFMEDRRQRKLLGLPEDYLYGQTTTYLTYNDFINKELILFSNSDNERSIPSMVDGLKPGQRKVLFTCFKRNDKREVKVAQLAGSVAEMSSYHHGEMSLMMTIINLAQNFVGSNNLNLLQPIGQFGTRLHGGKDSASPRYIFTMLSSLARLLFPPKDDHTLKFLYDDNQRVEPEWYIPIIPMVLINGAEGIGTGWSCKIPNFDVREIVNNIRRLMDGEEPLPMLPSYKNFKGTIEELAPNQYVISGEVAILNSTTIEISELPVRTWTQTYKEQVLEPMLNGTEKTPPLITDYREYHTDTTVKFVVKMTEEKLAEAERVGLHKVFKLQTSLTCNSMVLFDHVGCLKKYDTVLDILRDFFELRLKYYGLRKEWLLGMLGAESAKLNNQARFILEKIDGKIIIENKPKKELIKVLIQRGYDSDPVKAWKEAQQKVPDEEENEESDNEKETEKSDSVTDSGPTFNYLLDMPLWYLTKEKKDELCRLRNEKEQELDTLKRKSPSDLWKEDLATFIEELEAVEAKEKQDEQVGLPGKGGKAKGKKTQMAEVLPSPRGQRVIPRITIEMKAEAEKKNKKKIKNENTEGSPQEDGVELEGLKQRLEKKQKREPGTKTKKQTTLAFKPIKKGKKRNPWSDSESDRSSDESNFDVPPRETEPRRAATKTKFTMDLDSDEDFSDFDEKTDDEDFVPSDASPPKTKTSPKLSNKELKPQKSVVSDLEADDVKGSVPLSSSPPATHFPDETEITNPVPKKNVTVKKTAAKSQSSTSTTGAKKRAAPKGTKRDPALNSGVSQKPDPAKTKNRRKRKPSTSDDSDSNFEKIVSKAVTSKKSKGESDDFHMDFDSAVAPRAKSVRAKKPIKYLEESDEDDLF

| Compound | Activity [1] | ΔTm (Calf thymus DNA [2]) [°C] | ΔTm (Calf thymus DNA [3]) [°C] | ΔTm (Calf thymus DNA [4]) [°C] | ΔTm (Calf thymus DNA [5]) [°C] | ΔTm (Nucleic Acid [6]) [°C] | ΔTm (Nucleic Acid [7]) [°C] | ΔTm (Nucleic Acid [8]) [°C] | ΔTm (Nucleic Acid [9]) [°C] | Activity (Nucleic Acid [10]) | GI50 (HT-29 [14]) [µM] | other results |
| --- | --- | --- | --- | --- | --- | --- | --- | --- | --- | --- | --- | --- |
| CC[C@@]1(O)C(=O)OCc2c1cc1n(c2=O)Cc2cc3ccccc3nc2-1 | Active |  |  |  |  |  |  |  |  |  |  |  |
| O=C(NCCCN1CCOCC1)c1cc2c3cccc(Cl)c3[nH]c2c2ncccc12 |  | 0 | 0.7 | 0.4 | 0.6 | 2.1 | 3.9 | 5.3 | 5.3 | inactive |  |  |
| CN(C)CCNC(=O)c1cc2c3cc(Cl)ccc3[nH]c2c2ncccc12 | Active | 1.5 | 7.4 | 7.3 | 11.7 | 6.1 | 14.7 | 18.9 | 24.9 | Active | 3.2 | Activity (HT-29 [11]): 37%; Activity (HT-29 [12]): Active; GI50 (UO-31; read-out: GI50): 1.1 µM; GI50 (UO-31; read-out: pGI50 (converted)): 1.1 µM; GI50 (HT-29 [13]; read-out: GI50): 2.33 µM; GI50 (HT-29 [13]; read-out: pGI50 (converted)): 2.34 µM; GI50 (SK-MEL-5; read-out: GI50): 1.34 µM; GI50 (SK-MEL-5; read-out: pGI50 (converted)): 1.35 µM; GI50 (SW-620; read-out: GI50): 1.47 µM; GI50 (SW-620; read-out: pGI50 (converted)): 1.48 µM; Activity [15]: Active; Activity (HT-29 [16]): Active |
| CN(C)CCCNC(=O)c1cc2c3cc(Cl)ccc3[nH]c2c2ccncc12 |  | 3.6 | 6.6 | 10.7 | 13.9 | 10.3 | 17.3 | 22.7 | 28.3 | Active | 2.2 | Activity (HT-29 [17]): Active; KSV (Calf thymus DNA [18]): 9.95 ×10³ /M; Activity (Calf thymus DNA [19]): Active; Activity (Calf thymus DNA [20]): Active |
